Bioassay records as filed in PubChem BioAssay.
ADAM17 inh: ADAM17 inhibitors, primary screen, biochemical, QFRET | Disintegrin and metalloproteinase domain-containing protein 17 (Homo sapiens), P78536 | recombinant ADAM17, EDANS/DABCYL FRET peptide cleavage | inhibition, % at 6.95 µM | actives 0.83% (n = 370,000) | AID 720648, 2013;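 active = inhibition above the mean of compounds lying between control limits plus 3 SD, set per campaign, cut at about 8.5% in these data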;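 also: 0% = DMSO-only wells as the low control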
SENP1 FRET inh: human SENP1 catalytic domain inhibitors, primary screen, biochemical, FRET, uHTS; inhibition, % at 10 µM; Sentrin-specific protease 1 (Homo sapiens), Q9P0U3; actives 0.21% (n = 360,000); AID 624204, 2012; recombinant SENP1 catalytic domain, CyPet-SUMO1-YPet FRET cleavage;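 active = inhibition at least 30% at 10 µM, raw YFP signal under a set limit, fluorescence ratio 0.5 to 1.5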;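 also: 0% = enzyme with DMSO and 100% = no enzyme wells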
Target sequence (Q9P0U3 419-644 limits assumed): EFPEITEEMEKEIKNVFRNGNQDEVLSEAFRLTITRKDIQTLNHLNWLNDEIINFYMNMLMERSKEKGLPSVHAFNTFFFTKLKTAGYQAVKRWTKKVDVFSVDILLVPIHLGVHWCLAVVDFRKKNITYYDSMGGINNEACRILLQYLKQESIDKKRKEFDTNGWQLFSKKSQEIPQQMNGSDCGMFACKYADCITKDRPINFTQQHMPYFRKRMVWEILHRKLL
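Compound: 10 µM single point, 0.5% DMSO; Test system: hSENP1 catalytic domain, recombinant; Timing: 50 min reaction at room temperature; Technique: FRET, CFP and YFP emission; Control set: no-enzyme wells low, DMSO-plus-enzyme wells high control.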
ADAM10 inh: human ADAM10 inhibitors, primary screen, biochemical, QFRET, HTS; inhibition, % at 7 µM; recombinant ADAM10, EDANS/DABCYL FRET peptide cleavage, 3 h; actives 0.62% (n = 370,000);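 active = inhibition above a per-campaign cutoff equal to the mean of compounds falling between control-based bounds plus 3 SD, cut at about 20% in these data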;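 also: 0% = DMSO wells while the 100% control is not disclosed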
FAS-TE inh: FAS thioesterase domain inhibitors, primary screen, biochemical, fluorescence intensity, uHTS. inhibition, % at 15 µM. actives 0.67% (n = 360,000). recombinant FAS-TE, OMFH fluorogenic substrate, fluorescence endpoint;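 active = compounds whose normalised, plate-corrected inhibition of enzyme fluorescence in the single-dose primary screen is 50% or more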;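 also: 0% = DMSO with enzyme and 100% = substrate without enzyme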
ADAM10 confirm: human ADAM10 inhibitors, confirmation, biochemical, QFRET, triplicate. ADAM10 QFRET peptide cleavage, EDANS fluorescence. AID 743208, 2013. inhibition, % at 6.95 µM. shares compounds with ADAM10 inh. actives 1% (n = 2,100);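 active = inhibition above about 20% chosen separately for each screening run, limit read from the data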;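 also: 0% = DMSO wells and 100% = marimastat wells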
ADAM17 ctr: ADAM17 inhibitors, counter-screen for ADAM10 exosite inhibitor project, biochemical, QFRET, high throughput; shares compounds with ADAM10 inh; ADAM17 QFRET peptide cleavage, EDANS fluorescence; inhibition, % at 6.95 µM; actives 0.5% (n = 2,100); AID 743214, 2013;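 active = mean triplicate inhibition above the solvent-only control wells' mean plus 3 SD, cut at about 12% in these data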;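 also: 0% = DMSO wells and 100% = marimastat wells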
* = called active by the depositor; . = not tested or not shown; ! = a repeat was not active. Compounds with a hit are over-represented: about 1.9% of the library has one in this group of screens.

SMILES | ADAM17 inh | SENP1 FRET inh | ADAM10 inh | FAS-TE inh | ADAM10 confirm | ADAM17 ctr
Cc1ccc(OCC(=O)NNC(=O)C(=O)NC(C)(C)C)cc1 | 6 | 0 | 21* | -11 | 0 | 0
Cc1cc(SCC(=O)N/N=C/c2ccc(O)c(O)c2)c(C)cc1Br | 4 | 3 | 29* | 5 | 6 | 2
O=C(c1ccncc1)N1CCC(Oc2cccnc2)CC1 | -1 | . | 5 | . | . | .
CCOC(=O)[C@@H]1[C@H]2COc3ccc(Br)cc3[C@H]2N2C(=O)N(c3ccc(F)cc3)C(=O)[C@]12C | 4 | 0 | 25* | 21 | 5 | 2
CCOc1ccc(/C=C(\C)C(=O)c2c(C)cc(C)[nH]c2=O)cc1 | 7 | 1 | 20* | -3 | -2 | -1
O=C(/C=C/c1ccccc1)Nc1ccc(NC(=O)c2cccs2)cc1 | -2 | 0 | 22* | 0 | 2 | 1
CCOc1cc(/C=N/O)ccc1OCc1ccc(C)cc1 | 8 | 2 | 8 | -4 | . | .
Oc1cccc(/C=N/N(Cc2ccccc2)c2ccccc2)c1 | 9 | -1 | 22* | 32 | 13 | 5
COc1cc(/C=N/NC(=O)c2ccc(C)nc2)cc([N+](=O)[O-])c1O | 6 | 1 | 22* | 0 | 1 | -1
Cc1[nH]c2ccccc2c1CCN(Cc1cccs1)C(=O)Nc1cccc2c1OCO2 | 3 | . | 10 | . | . | .
O=C(c1ccco1)N1CCC(c2nc3c(nnn3Cc3ccccc3Cl)c(=O)[nH]2)CC1 | -1 | -1 | -7 | 0 | . | .
C[C@@H](c1ccccc1)N1C[C@@H](COCc2ccccc2)Oc2cc(N3CCC[C@H]3C(N)=O)ccc2S1(=O)=O | 7 | 2 | 22* | 15 | 5 | 1
CCOC(=O)N1CCN(C(=O)C[C@H]2C[C@@]3(C(=O)OC)C(=C[C@H](COCc4ccccc4)O[C@@H]3C)N(Cc3ccc4c(c3)OCO4)C2=O)CC1 | -2 | . | -6 | . | . | .
CCN(c1ccccc1)S(=O)(=O)c1ccc(N2CCN(c3ccc(O)cc3)CC2)nc1 | 3 | 2 | 25* | 12 | 6 | 1
CC(C)CC(COCc1ccc(C(F)(F)F)cc1)N1CCN(C(=O)c2ccc(C(F)(F)F)cc2)CCC1=O (configuration not stated) | 7 | -3 | 27* | 26 | 0 | 1
O=C(c1cc(-c2ccccc2)n[nH]1)N1CCc2c([nH]c3ccccc23)C1c1ccccn1 (configuration not stated) | 5 | -18 | 27* | 19 | 6 | 3
Cc1ccc(S(=O)(=O)Nc2ccc3c4c(cccc24)CC3)c(C)c1 | -1 | -42 | 4 | 11 | . | .
CCCn1c(NC(=O)c2ccccc2)nc(Cc2ccccc2)c1Cc1ccccc1 | 2 | . | -2 | . | . | .
COC(=O)c1ccc(-c2cc3onc(-c4ccccc4)c3c(=O)n2C)cc1 | 1 | -4 | 71* | 7 | 25* | 7
CCCCCCCCN1C(=O)[C@@H](CC(=O)NCc2ccc(OC)c(OC)c2)C[C@@]2(C(=O)OC)C1=C[C@H](C(C)C)O[C@@H]2C1CC1 | 6 | . | 22* | . | 12 | 3
CC(COc1ccccc1)CN1CCC(C(O)(c2ccccc2)c2ccccc2)CC1 (configuration not stated) | 3 | . | 8 | . | . | .
CCN(CC)C(=O)CC[C@@H]1CC[C@]2(CCCN(C(=O)c3ccno3)C2)O1 | -3 | . | -4 | . | . | .
Cc1ccc(/C=N/n2c(-c3ccccc3)n[nH]c2=S)cc1 | -2 | 0 | 3 | 2 | . | .
COC(=O)c1cc2c(c3c4cc(F)ccc4n(S(=O)(=O)c4cccc(C)c4)c13)C(=O)N(Cc1ccc(C(F)(F)F)cc1)C2 | -3 | . | -2 | . | . | .
CCO[C@H]1OC(C(=O)NCc2ccccc2)=C[C@@H](c2cn(C(C)=O)c3ccccc23)[C@@H]1CCCO | 3 | -1 | 26* | -1 | 4 | 2
SMILES | ADAM17 inh | SENP1 FRET inh | ADAM10 inh | FAS-TE inh | ADAM10 confirm | ADAM17 ctr
COc1ccc2c(c1)[C@H]1[C@H](CO2)[C@H](c2ccccc2)[C@]2(C)C(=O)Nc3ccc(C)cc3C(=O)N12 | 0 | -1 | 28* | 44 | 10 | 3
CCCCNC(=O)c1sc(=S)n2c1[nH]c(=O)c1ccccc12 | 0 | -1 | 4 | 34 | . | .
C=CCC[C@@H](Cc1ccc(F)cc1)C(=O)OC[C@H](Cc1c[nH]c2ccccc12)NC(=O)[C@@H](CC=C)CC(=O)NCCO | 7 | -1 | 25* | 40 | 1 | 0
O=C(OCCN1CCN(C2CN(Cc3cn(Cc4ccccc4C(F)(F)F)nn3)S(=O)(=O)C2)CC1)c1cc2ccccc2o1 (configuration not stated) | 0 | . | 3 | . | . | .
COc1ccc(C2c3c(-c4ccccc4O)n[nH]c3C(=O)N2Cc2ccco2)cc1 (configuration not stated) | 8 | 2 | 16 | -89 | . | .
C[C@@H](NC(=O)c1nc[nH]c1C(=O)NCCCCCNC(=O)OC(C)(C)C)c1ccccc1 | -1 | 2 | 2 | -2 | . | .
O=C(Cc1noc2ccccc12)NNC(=S)Nc1ccccc1 | 6 | 1 | 20* | 0 | 5 | 1
COc1cc(/C=N/NC(=S)NCc2ccccc2)ccc1OCC#N | 4 | 3 | 6 | 10 | . | .
O=C(Nc1cc(Sc2ccccn2)cc([N+](=O)[O-])c1)c1cccc(Cl)c1 | 7 | 4 | 20* | 28 | 7 | 3
COC(=O)C1CN(CCc2ccccc2)CCS(=O)(=O)N1Cc1ccc(C(F)(F)F)cc1 (configuration not stated) | -1 | . | 1 | . | . | .
COCCOC(=O)C1=C(C)NC(C)=C(C(=O)OC(C)C)C1c1cccc([N+](=O)[O-])c1 (configuration not stated) | 3 | 3 | 22*! | 11 | 1 | 0
COc1ccccc1-c1csc(C(O)c2cccc(Cl)c2)n1 (configuration not stated) | 8 | 2 | 23* | 23 | 6 | 2
OC(c1ccc(F)c(F)c1)c1nc(-c2ccncc2)cs1 (configuration not stated) | -1 | 0 | -3 | -2 | . | .
FC(F)Sc1ccc(NC(=S)NCC2CCCCC2)cc1 | 7 | 2 | 31* | 36 | 2 | 1
COC(=O)[C@]12C[C@H](CC(=O)NCc3ccc(C)o3)C(=O)N(Cc3ccc4c(c3)OCO4)C1=C[C@H](C(C)(C)C)O[C@@H]2C | 3 | . | 6 | . | . | .
COc1ccc(C)cc1NC(=O)CNC(c1ccccc1)c1ccc(C)cc1 (configuration not stated) | -2 | 3 | 4 | 25 | . | .
